Assay [1] addresses Insulin receptor (Homo sapiens) (UniProt P06213). Nature of the assay: Activation of human insulin receptor overexpressed in mouse 3T3-HIR cells assessed as increase in phosphotyrosine at >=18 uM in absence of insulin. The assay is classed as cell-based.
Assay [2] relates to 3T3-L1. Nature of the assay: Increase in glucose transport in mouse 3T3-L1 cells at 30 uM in absence of insulin. In kind it is functional. The method, boiled down:
(§1)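 Differentiated 3T3-L1 adipocytes (induced 72 h with dexamethasone, IBMX and insulin, then 48 h with insulin, then 4 days in normal medium) were serum-starved 16 h in 0.1% BSA. Compound was added without insulin for 30 min at 37 °C. Uptake of 0.5 µCi/mL 2-deoxy-D-[14C]glucose over 30 min was read by scintillation counting of lysates after a cold PBS rinse.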

In assay [3] the test system is 3T3-L1. The experiment in a line: Increase in insulin-stimulated glucose transport in mouse 3T3-L1 cells at >=30 uM in presence of insulin. In kind it is functional, cell-based.
Assay [4] relates to 3T3-L1. Nature of the assay: Increase in GLUT4 content in mouse 3T3-L1 cell plasma membrane at 56 uM in presence of insulin. The assay is classed as functional.
Assay [5] concerns Rattus norvegicus. The experiment in a line: Reduction in blood glucose level in streptozotocin-induced hypoinsulinemic CD rat at 50 mg/kg, ip after 30 mins after glucose loading by oral glucose tolerance test. In kind it is functional. Also noted: scale not given: the % may be the effect or the level left. The method, boiled down: (§2)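 Male CD IGS rats (250-300 g) received streptozotocin 60 mg/kg ip and were enrolled if fed glucose was ≥250 mg/dL. On day 4 post-STZ they were fasted overnight and randomized on baseline glucose (n = 12/group). They got compound or PBS, then a 50% dextrose load by gavage (4 mL/kg). Tail blood glucose was read by glucometer, and groups were compared by unpaired t test.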

Assay [6] relates to Rattus norvegicus. The experiment in a line: Reduction in blood glucose level in streptozotocin-induced hypoinsulinemic CD rat at 1000 mg/kg, po after 30 mins after glucose loading by oral glucose tolerance test. Also noted: scale not given: the % may be the effect or the level left. The assay is classed as functional. The method, boiled down:
as §2

For assay [7], the system named is 3T3-L1. The experiment in a line: Increase in glucose transport in mouse 3T3-L1 cells at 50 uM in absence of insulin. The assay is classed as functional. The method, boiled down: as §1
The target of the next assay is Insulin receptor (Mus musculus, UniProt P15208). Nature of the assay: Activation of insulin receptor tyrosine kinase in mouse 3T3-L1 cells assessed as increase in 2-deoxy-D-[14C]glucose transport in presence of insulin. In kind it is cell-based. The method, boiled down:
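Differentiated, 16 h serum-starved 3T3-L1 adipocytes were exposed to compound plus 5.6 nM insulin (submaximal) for 30 min at 37 °C. They were then pulsed 30 min with 0.5 µCi/mL 2-deoxy-D-[14C]glucose and lysate counts were read. Four concentrations were tested in triplicate. EC50 came from nonlinear regression of untransformed data, given as mean ± SEM when n ≥ 3.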

The target in assay [8] is Insulin receptor (Homo sapiens) (UniProt P06213). Nature of the assay: Activation of human insulin receptor overexpressed in mouse 3T3-HIR cells assessed as increase in phosphotyrosine at 3 uM in presence of insulin. The assay is classed as cell-based.
Insulin receptor (Homo sapiens), sequence (P06213 28-758 limits assumed): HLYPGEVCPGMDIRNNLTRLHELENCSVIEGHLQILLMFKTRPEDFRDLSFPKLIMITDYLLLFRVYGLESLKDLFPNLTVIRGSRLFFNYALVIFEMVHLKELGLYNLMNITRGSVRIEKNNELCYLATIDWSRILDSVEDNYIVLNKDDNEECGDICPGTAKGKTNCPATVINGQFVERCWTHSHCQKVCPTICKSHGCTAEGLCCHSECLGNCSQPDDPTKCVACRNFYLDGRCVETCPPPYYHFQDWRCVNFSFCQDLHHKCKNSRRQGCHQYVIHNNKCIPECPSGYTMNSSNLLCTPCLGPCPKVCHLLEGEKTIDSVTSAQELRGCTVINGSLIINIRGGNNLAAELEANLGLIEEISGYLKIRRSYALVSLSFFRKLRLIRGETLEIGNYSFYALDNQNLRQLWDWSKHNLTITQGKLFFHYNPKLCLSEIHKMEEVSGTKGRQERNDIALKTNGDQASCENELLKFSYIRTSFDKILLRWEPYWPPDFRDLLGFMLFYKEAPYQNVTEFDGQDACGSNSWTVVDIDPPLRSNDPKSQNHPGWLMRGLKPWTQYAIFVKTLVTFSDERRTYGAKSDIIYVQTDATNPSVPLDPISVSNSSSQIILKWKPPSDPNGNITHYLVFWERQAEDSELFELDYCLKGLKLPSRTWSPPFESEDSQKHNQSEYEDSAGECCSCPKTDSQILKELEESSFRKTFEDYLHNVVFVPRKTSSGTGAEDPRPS
Insulin receptor (Homo sapiens), sequence (P06213 763-1382 limits assumed): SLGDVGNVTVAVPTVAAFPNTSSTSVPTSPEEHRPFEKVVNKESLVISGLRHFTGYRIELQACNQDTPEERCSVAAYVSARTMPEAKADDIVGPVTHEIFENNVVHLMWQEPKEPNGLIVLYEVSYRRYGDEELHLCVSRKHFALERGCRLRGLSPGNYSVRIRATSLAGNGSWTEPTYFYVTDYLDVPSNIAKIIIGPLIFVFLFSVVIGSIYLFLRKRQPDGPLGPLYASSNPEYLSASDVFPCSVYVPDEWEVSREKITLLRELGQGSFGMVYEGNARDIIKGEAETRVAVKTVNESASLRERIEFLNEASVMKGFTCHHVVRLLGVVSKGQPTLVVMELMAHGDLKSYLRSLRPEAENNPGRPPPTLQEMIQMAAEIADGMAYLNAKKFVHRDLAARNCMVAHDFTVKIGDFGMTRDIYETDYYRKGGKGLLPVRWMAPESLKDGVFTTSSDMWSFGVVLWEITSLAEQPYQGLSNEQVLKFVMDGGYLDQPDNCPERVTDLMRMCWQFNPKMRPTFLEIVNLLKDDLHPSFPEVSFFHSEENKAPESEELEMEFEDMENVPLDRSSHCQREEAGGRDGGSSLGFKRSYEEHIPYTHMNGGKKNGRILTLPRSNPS
The target is the same in assay [9]. Nature of the assay: Effect on autophosphorylation of human insulin receptor cytoplasmic kinase domain. The essentials:
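Recombinant human IR cytoplasmic domain (200 ng) in 50 mM Tris pH 7.4 with 2 mM MnCl2, 10 mM MgCl2, 50 µM ATP and [γ-32P]ATP (10 µCi) was incubated with varied compound concentrations for 10 min at 25 °C. Incorporated label was measured by scintillation counting, either of excised SDS-PAGE bands or of TCA precipitates washed with phosphoric acid.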

For assay [10], the target named is Insulin receptor (Mus musculus) (UniProt P15208). Nature of the assay: Activation of insulin receptor tyrosine kinase in mouse 3T3-L1 cells assessed as increase in 2-deoxy-D-[14C]glucose transport in absence of insulin. In kind it is cell-based. The essentials: as §1
Insulin receptor (Mus musculus), sequence (P15208 28-748 limits assumed): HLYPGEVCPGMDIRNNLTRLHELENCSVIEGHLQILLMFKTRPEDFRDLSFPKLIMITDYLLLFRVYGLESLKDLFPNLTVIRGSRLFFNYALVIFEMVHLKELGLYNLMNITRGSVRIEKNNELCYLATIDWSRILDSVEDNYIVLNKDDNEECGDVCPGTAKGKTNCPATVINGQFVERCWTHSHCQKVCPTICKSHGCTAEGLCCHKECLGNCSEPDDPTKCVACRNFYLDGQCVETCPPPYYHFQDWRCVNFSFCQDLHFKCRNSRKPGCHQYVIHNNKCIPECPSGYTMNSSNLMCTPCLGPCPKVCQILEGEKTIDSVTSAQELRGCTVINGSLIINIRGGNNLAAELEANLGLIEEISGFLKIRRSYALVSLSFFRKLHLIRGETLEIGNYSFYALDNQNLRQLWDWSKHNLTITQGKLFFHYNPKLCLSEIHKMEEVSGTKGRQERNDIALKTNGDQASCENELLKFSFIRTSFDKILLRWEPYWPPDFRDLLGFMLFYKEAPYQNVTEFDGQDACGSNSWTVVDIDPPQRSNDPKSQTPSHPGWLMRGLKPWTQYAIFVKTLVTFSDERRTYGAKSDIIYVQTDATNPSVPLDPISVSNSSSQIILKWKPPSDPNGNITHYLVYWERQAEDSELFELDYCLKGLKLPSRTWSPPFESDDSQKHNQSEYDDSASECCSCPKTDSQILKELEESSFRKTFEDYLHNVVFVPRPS
Insulin receptor (Mus musculus), sequence (P15208 753-1372 limits assumed): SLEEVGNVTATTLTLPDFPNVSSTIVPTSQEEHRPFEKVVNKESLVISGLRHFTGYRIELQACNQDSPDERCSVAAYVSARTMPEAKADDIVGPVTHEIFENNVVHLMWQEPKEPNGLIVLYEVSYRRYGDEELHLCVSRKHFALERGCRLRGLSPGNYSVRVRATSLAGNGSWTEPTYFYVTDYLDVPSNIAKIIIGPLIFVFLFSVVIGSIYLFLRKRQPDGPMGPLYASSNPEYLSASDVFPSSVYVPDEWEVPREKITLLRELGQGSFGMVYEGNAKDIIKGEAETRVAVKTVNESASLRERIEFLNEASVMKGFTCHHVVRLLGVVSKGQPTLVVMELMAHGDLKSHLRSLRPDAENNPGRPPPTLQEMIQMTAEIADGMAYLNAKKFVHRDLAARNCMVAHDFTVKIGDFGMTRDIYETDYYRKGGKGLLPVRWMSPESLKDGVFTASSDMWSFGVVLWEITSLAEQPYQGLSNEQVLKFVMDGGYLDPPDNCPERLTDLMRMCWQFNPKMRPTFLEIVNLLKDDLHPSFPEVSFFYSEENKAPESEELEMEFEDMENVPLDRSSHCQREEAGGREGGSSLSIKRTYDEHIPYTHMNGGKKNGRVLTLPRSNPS

The source made the active and inactive calls. No cut-off for these calls is given here.

Insulin receptor, sequence (P15208 28-748 limits assumed): as the sequence (P15208 28-748 limits assumed) above
Insulin receptor, sequence (P15208 753-1372 limits assumed): as the sequence (P15208 753-1372 limits assumed) above

Turning to `O=C(Nc1ccc2c(O)cc(S(=O)(=O)Nc3ccc(Cl)c(S(=O)(=O)[O-])c3)cc2c1)Nc1ccc2c(O)cc(S(=O)(=O)Nc3ccc(Cl)c(S(=O)(=O)[O-])c3)cc2c1.[Na+].[Na+]`, the result (in [1]; in the assay with 3T3-L1 [3]) was Active. Moreover, the Activity worked out at 340% with 3T3-L1 [2]; 85% with 3T3-L1 [4]; 25% in the assay with Rattus norvegicus [5]; 32% with Rattus norvegicus [6]; 875% with 3T3-L1 [7]; 75% in assay [8]. Further, the EC50 on Insulin receptor was 5 µM.

As for `O=C(Nc1ccc2c(O)cc(S(=O)(=O)Nc3cccc(S(=O)(=O)O)c3)cc2c1)Nc1ccc2c(O)cc(S(=O)(=O)Nc3cccc(S(=O)(=O)O)c3)cc2c1`, at Insulin receptor, the EC50 amounted to 26 µM. In addition, in assay [9], the Activity entry is “Dose-dependent effect”.

Regarding `O=C(Nc1ccc2c(O)c(/N=N/c3ccc(/N=N/c4ccc(S(=O)(=O)O)cc4)cc3S(=O)(=O)O)c(S(=O)(=O)O)cc2c1)Nc1ccc2c(O)cc(S(=O)(=O)O)c(/N=N/c3ccc(/N=N/c4ccc(S(=O)(=O)O)cc4)cc3S(=O)(=O)O)c2c1`, in assay [10], the result was inactive. Also, the EC50 on Insulin receptor was determined as 90 µM. Moreover, in [9], the Activity result is “Dose-dependent effect”.

(Values after ChEMBL document CHEMBL1140118, “Design, synthesis, and structure-activity relationships of novel insulin receptor tyrosine kinase activators” (J Med Chem, 2008).)
